Data as given in ChEMBL document CHEMBL1133174, “Disubstituted indazoles as potent antagonists of the integrin alpha(v)beta(3)” (J Med Chem, 2000).

molecular target: Integrin alpha-IIb/beta-3 (Homo sapiens, UniProt P05106+P08514); experiment: Inhibition of aggregation of human gel-purified platelets (GPIIbIIIa GPP); type: functional
Outline: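 Human platelets from healthy-volunteer platelet-rich plasma were gel-purified on sepharose and used at 2×10^8 platelets/mL with 1 mM CaCl2 and 1 mg/mL fibrinogen. Aggregation was measured with or without compound at several concentrations and IC50 calculated. Values are single determinations.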

Chain of Integrin alpha-IIb/beta-3 (P05106 27-788 limits assumed): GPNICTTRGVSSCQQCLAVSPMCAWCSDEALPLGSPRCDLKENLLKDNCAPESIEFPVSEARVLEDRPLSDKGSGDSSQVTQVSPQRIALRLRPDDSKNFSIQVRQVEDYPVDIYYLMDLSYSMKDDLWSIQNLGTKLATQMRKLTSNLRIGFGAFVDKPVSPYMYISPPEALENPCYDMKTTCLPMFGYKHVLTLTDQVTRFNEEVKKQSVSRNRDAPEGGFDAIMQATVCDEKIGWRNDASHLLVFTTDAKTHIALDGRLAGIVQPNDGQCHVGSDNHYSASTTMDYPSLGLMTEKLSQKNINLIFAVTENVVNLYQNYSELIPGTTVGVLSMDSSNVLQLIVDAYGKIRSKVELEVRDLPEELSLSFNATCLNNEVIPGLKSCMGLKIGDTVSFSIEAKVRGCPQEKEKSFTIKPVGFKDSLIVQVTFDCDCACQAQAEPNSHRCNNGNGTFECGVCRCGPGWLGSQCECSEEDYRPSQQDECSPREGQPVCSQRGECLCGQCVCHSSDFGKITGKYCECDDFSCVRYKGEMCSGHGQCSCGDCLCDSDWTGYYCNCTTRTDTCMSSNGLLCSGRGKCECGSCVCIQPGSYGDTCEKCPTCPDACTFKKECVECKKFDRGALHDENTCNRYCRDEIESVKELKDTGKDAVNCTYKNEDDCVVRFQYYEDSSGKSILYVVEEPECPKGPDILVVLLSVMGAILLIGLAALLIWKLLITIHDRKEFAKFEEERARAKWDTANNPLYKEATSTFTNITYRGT
Chain of Integrin alpha-IIb/beta-3 (P08514 32-887 limits assumed): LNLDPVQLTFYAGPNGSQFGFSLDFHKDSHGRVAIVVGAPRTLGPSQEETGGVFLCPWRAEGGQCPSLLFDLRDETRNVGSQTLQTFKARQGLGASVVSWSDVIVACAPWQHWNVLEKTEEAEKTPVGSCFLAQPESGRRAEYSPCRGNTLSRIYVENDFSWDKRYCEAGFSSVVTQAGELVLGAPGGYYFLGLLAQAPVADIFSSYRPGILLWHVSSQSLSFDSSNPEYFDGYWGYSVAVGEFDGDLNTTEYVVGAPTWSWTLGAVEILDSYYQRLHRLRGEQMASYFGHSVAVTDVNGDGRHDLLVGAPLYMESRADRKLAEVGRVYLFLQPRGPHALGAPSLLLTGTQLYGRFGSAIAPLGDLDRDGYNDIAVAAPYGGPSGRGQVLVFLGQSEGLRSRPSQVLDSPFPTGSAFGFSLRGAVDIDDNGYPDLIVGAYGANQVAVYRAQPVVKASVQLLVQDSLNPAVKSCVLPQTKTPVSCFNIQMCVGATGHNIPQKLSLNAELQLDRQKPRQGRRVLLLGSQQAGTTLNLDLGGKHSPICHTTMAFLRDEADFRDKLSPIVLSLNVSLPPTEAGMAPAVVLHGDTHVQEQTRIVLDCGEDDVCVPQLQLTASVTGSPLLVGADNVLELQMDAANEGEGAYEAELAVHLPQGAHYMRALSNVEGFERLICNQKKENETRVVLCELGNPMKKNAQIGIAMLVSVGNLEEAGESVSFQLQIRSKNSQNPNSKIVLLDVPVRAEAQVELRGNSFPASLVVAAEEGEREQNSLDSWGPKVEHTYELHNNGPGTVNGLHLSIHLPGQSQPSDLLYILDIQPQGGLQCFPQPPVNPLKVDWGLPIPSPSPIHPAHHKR
Chain of Integrin alpha-IIb/beta-3 (P08514 891-1039 limits assumed): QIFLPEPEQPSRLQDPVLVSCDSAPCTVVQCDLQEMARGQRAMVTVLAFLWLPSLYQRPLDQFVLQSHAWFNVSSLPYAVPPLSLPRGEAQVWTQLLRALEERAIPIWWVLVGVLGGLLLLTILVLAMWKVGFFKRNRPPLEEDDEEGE

Row | IC50 [nM] | SMILES
1 | 61000 | Cc1cc(C)c(S(=O)(=O)N[C@@H](CNC(=O)C2=NOC(CCCC(=O)Nc3ncc[nH]3)C2)C(=O)O)c(C)c1 (some centres undefined)

molecular target: T1, Integrin alpha-V/beta-3 (Homo sapiens, UniProt P05106+P06756); experiment: Inhibition of adhesion of integrin beta-3-transfected HEK293 cells to fibrinogen; type: functional, cell-based
T1 sequence (P05106 27-788 limits assumed): as the sequence (P05106 27-788 limits assumed) above
T1 sequence (P06756 31-889 limits assumed): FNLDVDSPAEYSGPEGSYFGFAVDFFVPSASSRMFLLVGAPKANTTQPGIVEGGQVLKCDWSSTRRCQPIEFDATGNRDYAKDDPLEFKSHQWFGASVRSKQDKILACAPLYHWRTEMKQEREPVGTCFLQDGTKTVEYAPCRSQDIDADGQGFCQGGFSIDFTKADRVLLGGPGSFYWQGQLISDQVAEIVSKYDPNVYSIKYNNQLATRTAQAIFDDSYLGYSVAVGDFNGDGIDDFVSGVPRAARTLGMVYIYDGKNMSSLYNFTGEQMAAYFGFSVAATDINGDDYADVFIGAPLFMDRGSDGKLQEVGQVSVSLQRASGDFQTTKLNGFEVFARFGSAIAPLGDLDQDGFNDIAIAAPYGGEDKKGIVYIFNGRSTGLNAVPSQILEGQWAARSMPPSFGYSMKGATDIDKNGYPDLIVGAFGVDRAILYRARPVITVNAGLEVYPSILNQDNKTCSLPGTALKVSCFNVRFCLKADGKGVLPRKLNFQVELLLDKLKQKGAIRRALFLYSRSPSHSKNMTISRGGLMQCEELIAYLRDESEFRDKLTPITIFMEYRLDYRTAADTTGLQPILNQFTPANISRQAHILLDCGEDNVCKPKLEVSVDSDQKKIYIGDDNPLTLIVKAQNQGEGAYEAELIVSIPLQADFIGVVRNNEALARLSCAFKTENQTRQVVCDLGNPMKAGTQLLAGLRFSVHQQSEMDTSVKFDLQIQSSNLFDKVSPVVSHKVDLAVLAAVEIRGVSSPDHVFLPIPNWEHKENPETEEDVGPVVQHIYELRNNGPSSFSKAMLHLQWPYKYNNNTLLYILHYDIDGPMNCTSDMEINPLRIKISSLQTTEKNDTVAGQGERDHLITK
T1 sequence (P06756 891-1048 limits assumed): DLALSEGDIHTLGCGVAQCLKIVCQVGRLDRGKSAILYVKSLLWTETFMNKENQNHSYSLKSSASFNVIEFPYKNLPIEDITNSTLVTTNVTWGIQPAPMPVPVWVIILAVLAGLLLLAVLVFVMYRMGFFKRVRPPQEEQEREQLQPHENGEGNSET
Outline: (§1)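 Fibrinogen-coated plates were blocked with BSA in PBS. HEK293 cells expressing human β3 subunit were preincubated 15 min at 37 °C with or without compound, then allowed to adhere for 60 min. Nonadherent cells were washed off with PBS, adherent cells lysed, and β-galactosidase activity read. IC50 was derived from standard curves and reported ± SEM.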

Row | IC50 [nM] | SMILES
2 | 70 | Cc1cc(C)c(S(=O)(=O)N[C@@H](CNC(=O)c2ccc3c(cnn3CCCNC3=NCCN3)c2)C(=O)O)c(C)c1
3 | 28 | Cc1cc(C)c(S(=O)(=O)N[C@@H](CNC(=O)c2ccc3c(cnn3CCCNC3=NCCCN3)c2)C(=O)O)c(C)c1

molecular target: T1, Integrin alpha-V/beta-3; experiment: Inhibition of Vitronectin receptor (alpha V beta 3) binding; type: protein-complex assay

Row | IC50 [nM] | SMILES
4 | 55 | O=C(N[C@@H](CNC(=O)c1ccc2nn(CCCNC3=NCCN3)cc2c1)C(=O)O)OCc1ccccc1
5 | 51 | O=C(N[C@@H](CNC(=O)c1ccc2c(cnn2CCNC2=NCCN2)c1)C(=O)O)OCc1ccccc1
6 | 3.8 | O=C(N[C@@H](CNC(=O)c1ccc2c(cnn2CCCNC2=NCCN2)c1)C(=O)O)OCc1ccccc1
7 | 250 | O=C(N[C@@H](CNC(=O)c1ccc2c(cnn2CCCCNC2=NCCN2)c1)C(=O)O)OCc1ccccc1
8 | 1500 | O=C(N[C@H](CNC(=O)c1ccc2cnn(CCCNC3=NCCN3)c2c1)C(=O)O)OCc1ccccc1
9 | 7.3 | O=C(N[C@@H](CNC(=O)c1cccc2c1cnn2CCCNC1=NCCN1)C(=O)O)OCc1ccccc1
10 | 25 | O=C(N[C@H](CNC(=O)c1ccc2cn(CCCNC3=NCCN3)nc2c1)C(=O)O)OCc1ccccc1
11 | < 0.1 | Cc1cc(C)c(S(=O)(=O)N[C@@H](CNC(=O)c2cccc3c2cnn3CCCNc2ncc[nH]2)C(=O)O)c(C)c1

molecular target: T1, Integrin alpha-V/beta-3; experiment: Inhibitory activity against beta-3-transfected 293 cells using alpha-V beta-3 antagonism assay; type: functional, cell-based, HEK293; outline: as §1

Row | IC50 [nM] | SMILES
12 | > 1000 | Cc1cc(C)c(S(=O)(=O)N[C@@H](CN(C)C(=O)c2ccc3c(cnn3CCCNc3ccccn3)c2)C(=O)O)c(C)c1
13 | 360 | CCCCS(=O)(=O)N[C@@H](CNC(=O)c1ccc2c(cnn2CCCNc2ccccn2)c1)C(=O)O
14 | > 1000 | CC(C)CNS(=O)(=O)N[C@@H](CNC(=O)c1ccc2c(cnn2CCCNc2ccccn2)c1)C(=O)O
15 | > 1000 | O=C(NC[C@H](NS(=O)(=O)Cc1ccccc1)C(=O)O)c1ccc2c(cnn2CCCNc2ccccn2)c1
16 | 120 | CC(C)(C)c1ccc(S(=O)(=O)N[C@@H](CNC(=O)c2ccc3c(cnn3CCCNc3ncc[nH]3)c2)C(=O)O)cc1
17 | 8.5 | O=C(NC[C@H](NS(=O)(=O)c1c(Cl)cccc1Cl)C(=O)O)c1ccc2c(cnn2CCCNc2ncc[nH]2)c1
18 | 300 | O=C(N[C@@H](CNC(=O)c1ccc2c(cnn2CCCNc2ccccn2)c1)C(=O)O)OCc1ccccc1
19 | 44 | O=C(NC[C@H](NS(=O)(=O)c1ccccc1)C(=O)O)c1ccc2c(cnn2CCCNc2ncc[nH]2)c1
20 | 56 | Cc1cc(C)c(S(=O)(=O)N[C@@H](CNC(=O)c2ccc3c(cnn3CCC(=O)Nc3ncc[nH]3)c2)C(=O)O)c(C)c1
21 | 2.3 | Cc1cc(C)c(S(=O)(=O)N[C@@H](CNC(=O)c2ccc3c(cnn3CCCNc3ncc[nH]3)c2)C(=O)O)c(C)c1
22 | 840 | Cc1cc(C)c(S(=O)(=O)N[C@@H](CC(=O)Nc2ccc3c(cnn3CCCNc3ccccn3)c2)C(=O)O)c(C)c1
23 | > 1000 | Cc1cc(C)c(S(=O)(=O)N[C@@H](CNC(=O)c2ccc3c(cnn3CCCNc3cc[nH]n3)c2)C(=O)O)c(C)c1
24 | > 1000 | Cc1cc(C)c(NC(=O)[C@H](CC(=O)O)NC(=O)c2ccc3c(cnn3CCCNc3ccccn3)c2)c(C)c1
25 | 35 | O=C(NC[C@H](NS(=O)(=O)c1ccc(-c2ccccc2)cc1)C(=O)O)c1ccc2c(cnn2CCCNc2ncc[nH]2)c1
26 | > 1000 | O=C(Nc1ccccc1)N[C@@H](CNC(=O)c1ccc2c(cnn2CCCNc2ccccn2)c1)C(=O)O
27 | > 1000 | CC(C)CCC(=O)N[C@@H](CNC(=O)c1ccc2c(cnn2CCCNc2ccccn2)c1)C(=O)O
28 | 26 | COc1ccc(S(=O)(=O)N[C@@H](CNC(=O)c2ccc3c(cnn3CCCNc3ncc[nH]3)c2)C(=O)O)cc1
29 | 600 | O=C(NC[C@H](NS(=O)(=O)NCc1ccccc1)C(=O)O)c1ccc2c(cnn2CCCNc2ccccn2)c1
30 | 74 | O=C(N[C@@H](CNC(=O)c1ccc2c(cnn2CCCNc2ncc[nH]2)c1)C(=O)O)OCc1ccccc1
31 | > 1000 | O=C(O)C[C@H](NC(=O)c1ccc2c(cnn2CCCNc2ccccn2)c1)C(=O)NCCc1ccccc1

Row | IC50 [nM] | SMILES
32 | > 1000 | O=C(O)CCNC(=O)c1ccc2c(cnn2CCCNc2ncc[nH]2)c1
33 | 360 | Cc1cc(C)c(NS(=O)(=O)N[C@@H](CNC(=O)c2ccc3c(cnn3CCCNc3ccccn3)c2)C(=O)O)c(C)c1
34 | 120 | O=C(NC[C@H](NS(=O)(=O)c1ccccc1)C(=O)O)c1ccc2c(cnn2CCCNc2ccccn2)c1
35 | 13 | O=C(NC[C@H](NS(=O)(=O)c1cccc2ccccc12)C(=O)O)c1ccc2c(cnn2CCCNc2ncc[nH]2)c1
36 | 290 | Cc1cc(C)c(S(=O)(=O)N[C@H](CNC(=O)c2ccc3c(cnn3CCCNc3ncc[nH]3)c2)C(=O)O)c(C)c1
37 | 10 | O=C(NC[C@H](NS(=O)(=O)c1ccc(Cl)c(Cl)c1)C(=O)O)c1ccc2c(cnn2CCCNc2ncc[nH]2)c1
38 | 4.7 | O=C(NC[C@H](NS(=O)(=O)c1ccc2ccccc2c1)C(=O)O)c1ccc2c(cnn2CCCNc2ncc[nH]2)c1
39 | 240 | CC(C)COC(=O)N[C@@H](CNC(=O)c1ccc2c(cnn2CCCNc2ccccn2)c1)C(=O)O
40 | 10 | Cc1cccc(C)c1S(=O)(=O)N[C@@H](CNC(=O)c1ccc2c(cnn2CCCNc2ncc[nH]2)c1)C(=O)O
41 | 150 | CC(=O)Nc1ccc(S(=O)(=O)N[C@@H](CNC(=O)c2ccc3c(cnn3CCCNc3ncc[nH]3)c2)C(=O)O)cc1
42 | 4.9 | Cc1cc(-c2ccccc2)cc(C)c1S(=O)(=O)N[C@@H](CNC(=O)c1ccc2c(cnn2CCCNc2ncc[nH]2)c1)C(=O)O
43 | 170 | O=C(NC[C@H](NS(=O)(=O)Nc1ccccc1)C(=O)O)c1ccc2c(cnn2CCCNc2ccccn2)c1
44 | 16 | Cc1ccc(S(=O)(=O)N[C@@H](CNC(=O)c2ccc3c(cnn3CCCNc3ncc[nH]3)c2)C(=O)O)cc1
45 | > 1000 | O=C(O)CCNC(=O)c1ccc2c(cnn2CCCNc2ccccn2)c1
46 | > 1000 | Cc1cc(C)c(S(=O)(=O)NCCNC(=O)c2ccc3c(cnn3CCCNc3ncc[nH]3)c2)c(C)c1
47 | 48 | Cc1cc(C)c(S(=O)(=O)N[C@@H](CNC(=O)c2ccc3c(cnn3CCCNc3ccccn3)c2)C(=O)O)c(C)c1
48 | > 1000 | O=C(NCc1ccccc1)N[C@@H](CNC(=O)c1ccc2c(cnn2CCCNc2ccccn2)c1)C(=O)O
49 | > 1000 | O=C(CCc1ccccc1)N[C@@H](CNC(=O)c1ccc2c(cnn2CCCNc2ccccn2)c1)C(=O)O
50 | 10 | O=C(NC[C@H](NS(=O)(=O)c1ccc(Cl)cc1)C(=O)O)c1ccc2c(cnn2CCCNc2ncc[nH]2)c1
51 | 52 | O=C(NC[C@H](NS(=O)(=O)c1ccc(C(F)(F)F)cc1)C(=O)O)c1ccc2c(cnn2CCCNc2ncc[nH]2)c1

molecular target: T1, Integrin alpha-V/beta-3; experiment: Inhibitory activity against beta-3-transfected 293 cells using alphaV-beta3 antagonism assay; type: functional, cell-based, HEK293; outline: as §1

Row | IC50 [nM] | SMILES
52 | > 1000 | O=C(N[C@@H](CNC(=O)c1ccc2nn(CCCNC3=NCCN3)cc2c1)C(=O)O)OCc1ccccc1
53 | > 1000 | O=C(N[C@@H](CNC(=O)c1ccc2c(cnn2CCNC2=NCCN2)c1)C(=O)O)OCc1ccccc1
54 | 460 | O=C(N[C@@H](CNC(=O)c1ccc2c(cnn2CCCNC2=NCCN2)c1)C(=O)O)OCc1ccccc1
55 | > 1000 | O=C(N[C@@H](CNC(=O)c1ccc2c(cnn2CCCCNC2=NCCN2)c1)C(=O)O)OCc1ccccc1
56 | > 1000 | O=C(N[C@H](CNC(=O)c1ccc2cnn(CCCNC3=NCCN3)c2c1)C(=O)O)OCc1ccccc1
57 | > 1000 | O=C(N[C@@H](CNC(=O)c1cccc2c1cnn2CCCNC1=NCCN1)C(=O)O)OCc1ccccc1
58 | > 1000 | O=C(N[C@H](CNC(=O)c1ccc2cn(CCCNC3=NCCN3)nc2c1)C(=O)O)OCc1ccccc1
59 | 25 | Cc1cc(C)c(S(=O)(=O)N[C@@H](CNC(=O)c2cccc3c2cnn3CCCNc2ncc[nH]2)C(=O)O)c(C)c1
